# Screening results (PubChem)
# ATG4B inh: ATG4B (human) cysteine protease inhibition. inhibition, % at 8.33 µM. ATG4B cleavage of LC3-PLA2, NBD-HPC fluorescence, 1 h. actives 0.51% (n = 340,000). AID 504462; in the data active = inhibition above about 40%
# Target sequence (Q9Y4P1 whole entry, looked up): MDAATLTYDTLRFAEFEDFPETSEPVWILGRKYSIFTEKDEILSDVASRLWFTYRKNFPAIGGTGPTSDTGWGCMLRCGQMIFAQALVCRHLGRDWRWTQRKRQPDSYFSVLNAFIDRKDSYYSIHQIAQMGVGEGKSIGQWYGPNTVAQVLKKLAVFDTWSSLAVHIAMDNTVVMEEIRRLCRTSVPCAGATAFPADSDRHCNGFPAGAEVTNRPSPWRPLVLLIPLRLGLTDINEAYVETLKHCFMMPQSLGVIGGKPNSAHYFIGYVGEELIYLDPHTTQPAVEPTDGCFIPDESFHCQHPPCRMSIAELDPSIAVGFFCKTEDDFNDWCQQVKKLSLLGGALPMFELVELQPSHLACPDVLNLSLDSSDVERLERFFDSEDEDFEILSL
# PvdQ acylase: blocks Pseudomonas aeruginosa PvdQ acylase activity; AID 488965; inhibition, % at 10 µM; actives 0.063% (n = 340,000); purified PvdQ acylase, fluorescence plate reader; in the data active = inhibition above about 30%, passing the limit was not always enough;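 note: 0% = vehicle neutral wells and 100% = reference inhibitor wells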
# HKDC1 inhibitor: HKDC1 (human) hexokinase inhibition; actives 0.16% (n = 340,000); Q2TB90; AID 493160; inhibition, % at 20 µM; recombinant HKDC1, G6PDH/diaphorase resazurin coupled fluorescence;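 active = inhibition above about 35% when tested at 20 µM, limit read from the data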;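 note: plate controls were DMSO wells with enzyme for no effect and DMSO wells lacking enzyme for full effect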
#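 Incubation: 90 min at room temperature in dark / Material: recombinant HKDC1 (HK5) hexokinase enzyme, produced in-house / Quantity: enzyme 5 µg/mL final / Compound: one dose of 20 µM, 1% DMSO / Reagent: glucose and ATP substrates / Buffer or medium: Tris pH 8.0 buffer with MgCl2, Tween-20, BSA, BME / Technique: resorufin fluorescence at 613 nm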
# VIM-2 inh: blocks Pseudomonas aeruginosa VIM-2 metallo-beta-lactamase; purified VIM-2, nitrocefin hydrolysis, epi-absorbance fluorescence; inhibition, % at 5.6 µM; actives 0.89% (n = 290,000);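 active = inhibition above the mean of all tested compounds plus 3 SD, cutoff set per screening run, cut at about 7.5% in these data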;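 note: red hydrolysis product quenches plate fluorescence so inhibitors raise well fluorescence; 0% = enzyme with DMSO and 100% = DMSO without enzyme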
# IMP-1 inhibitor: inhibitors of Pseudomonas aeruginosa IMP-1 metallo-beta-lactamase. AID 1556. purified IMP-1, nitrocefin hydrolysis, epi-absorbance fluorescence. inhibition, % at 5.6 µM. actives 0.45% (n = 290,000);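 active = inhibition above the mean plus 3 SD of all compounds in the same screening run, cut at about 4.5% in these data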;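 note: 0% = IMP-1 with DMSO and 100% = DMSO wells lacking enzyme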
#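 System: purified IMP-1; amount: IMP-1 0.2 nM before substrate addition; compound: single dose, 5.6 µM; times: 25 °C, 15 min preincubation, 25 min reaction; signal: Epi-absorbance via hydrolysed-nitrocefin quenching of white-plate fluorescence, 480/530 nm, EDTA stop; benchmarks: DMSO with and without IMP-1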
# MIN6 prolif: MIN6 beta-cell proliferation induction; MIN6 cells proliferation, ATPlite luminescence, 48 h; cells starved in 0.2% serum; 100% = growth in 10% serum; proliferation, % at 10 µM; actives 0.29% (n = 330,000);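 active = compounds whose signal lies at least 3.5 SD above the mean of all wells on their plate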;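 note: 0% = DMSO-treated cells in low-serum medium and 100% = 10% serum control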
# * = called active by the depositor; nt = no result shown. Shown are actives, neighbours in structure and some others; about 2% of the full set was active somewhere.
SMILES,ATG4B inh,PvdQ acylase,HKDC1 inhibitor,VIM-2 inh,IMP-1 inhibitor,MIN6 prolif
COc1ccc(OCC(=O)NNC(=O)Cc2coc3cc(OC)ccc23)cc1,-3,18,-5,-2,5.6*,0
CCSc1nc(N)c2c3c(sc2n1)CN(C)CC3,nt,nt,nt,8.5*,0,2
O=C(CSc1ccc(Cl)cc1)N1CCN(c2c(Cl)cccc2[N+](=O)[O-])CC1,39,1,1,0,-2,-6
Cc1c(CC(=O)O)c(=O)oc2c(C)c3occ(-c4ccc(Br)cc4)c3cc12,1,4,19,8.9*,-2,-3
Cc1ccc(NC(=S)N(CCC(C)C)C(C)c2ccncc2)c(Cl)c1 (stereo not drawn),-8,-6,-4,-2,-3,2
COC(=O)C1=C(N)Oc2cc(N(C)C)ccc2C1c1ccccc1OC (stereo not drawn),-3,-3,2,-1,7.5*,-4
C=CCNc1nc(NC(C)(C)CO)nc(OCC)n1,-14,-9,-4,-5,28*,4
O=C(CN1CCCCCC1)N/N=C/c1ccc2ccccc2c1,-1,-12,9,-1,-1,nt
CC(=O)Nc1ccc(S(=O)(=O)N2CCN(CC(=O)N3CCOCC3)CC2)cc1,-2,-22,-4,0,1,-2
O=C(c1c[nH]c(C(=O)C(Cl)(Cl)Cl)c1)c1ccccc1Cl,-3,-7,14,-1,-4,-3
Cc1cccc(NC(=S)NNC(=O)CCn2nc(C)c([N+](=O)[O-])c2C)c1,5,13,-5,8.2*,-7,1
CCOC(=O)c1c(C)[nH]c(C)c1C(=O)COC(=O)CNC(=O)c1ccc(OCC)cc1,-15,2,-2,-2,4.7*,0
COCCN(C(=S)Nc1ccc(Cl)cc1OC)C1CCN(C(C)=O)CC1,-4,-16,3,-3,-5,-2
O=C(CSc1nnc(NC(=O)Cc2ccccc2)s1)NCc1ccco1,-13,8,-5,-1,-5,-2
CC12CCCC[C@@H]1CCC1C2CCC2(C)C1CC[C@@]2(O)CNCCO (stereo partly drawn),-7,-12,1,-3,-3,-6
CC(C)(C)NCC(O)CON=C1c2ccccc2-c2ccccc21 (stereo not drawn),-1,-11,-9,7.8*,1,-6
CSc1ccc(S(=O)(=O)NCc2ccc(Cl)cc2Cl)cc1,15,-1,19,-3,-1,-2
CCOc1ccc(NC(=O)CC2C(=O)N(c3ccccc3)C(=O)N2CCc2cccs2)cc1 (stereo not drawn),-6,7,1,-3,-4,0
O=[N+]([O-])c1ccc(COc2cccnc2)cc1,1,-3,-2,-1,-2,0
NS(=O)(=O)c1ccc2c(c1)C1C=CCC1C(C1CC=CCC1)N2 (stereo not drawn),12,-25,11,0,13*,-1
COc1cccc(-c2nc(N3CCN(C)CC3)c3ccccc3n2)c1O,-12,3,3,10*,-2,-6
CCSc1n[nH]c2nc3c(c(=O)n12)C1(CCCCC1)Cc1ccccc1-3,22,-23,5,-2,-2,-5
COc1cccc(CN2CCC(C(=O)N3CCN(Cc4ccc5c(c4)OCO5)CC3)CC2)c1OC,-6,-2,-5,-2,0,-2
CC1CCN(S(=O)(=O)c2cn(CC(=O)Nc3ccc(OC(F)(F)F)cc3)cn2)CC1,-4,7,0,-3,8.8*,2
O=C(c1ccco1)N1CCN(c2c([N+](=O)[O-])nn(-c3cccc(Cl)c3)[n+]2[O-])CC1,-8,-5,-3,-3,7.8*,-3
O=[N+]([O-])c1ccc(-c2cccnc2)cc1,0,49*,-6,nt,nt,nt
CCN1CCN(CCCNC(=O)c2ccc3c(Cl)c4c(nc3c2)CCCC4)CC1,8,-5,-5,11*,-1,-8
Cc1coc2c(C)c3oc(=O)c(CCC(=O)N(C)CC(=O)O)c(C)c3cc12,-3,7,-3,3,-4,-2
O=c1c2ccccc2nc(-c2ccco2)n1CCCn1ccnc1,4,-13,-10,8.1*,-3,-1
